Columns and labels:
[1] = molecular target: Adrenergic receptor beta (Rattus norvegicus, UniProt P18090+P10608+P26255); test: Antagonism of Beta adrenergic receptor in the isolated rat uterus; assay type: functional, tissue-based
[2] = molecular target: Histamine H2 receptor (Cavia porcellus, UniProt P47747); test: Competitive antagonism of Histamine H2 receptor in the isolated guinea pig atrium; assay type: functional, tissue-based, Cardiac atrium; settings: read-out: pA2 (converted)
Method in brief: (§1)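 Isolated guinea pig right atrium; antagonism of the positive chronotropic response to histamine. Apparent KB from the Furchgott method: KB = antagonist concentration/(dose ratio − 1), using a single antagonist concentration that gave parallel dose-response shifts without lowering the maximum. Values are means of three to five preparations per antagonist.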

[3] = molecular target: Histamine H1 receptor (Cavia porcellus, UniProt P31389); test: Antagonism of Histamine H1 receptor in the isolated guinea pig ileum; assay type: functional, tissue-based; settings: read-out: pA2 (converted)
Sequence of Histamine H1 receptor (P31389 whole entry): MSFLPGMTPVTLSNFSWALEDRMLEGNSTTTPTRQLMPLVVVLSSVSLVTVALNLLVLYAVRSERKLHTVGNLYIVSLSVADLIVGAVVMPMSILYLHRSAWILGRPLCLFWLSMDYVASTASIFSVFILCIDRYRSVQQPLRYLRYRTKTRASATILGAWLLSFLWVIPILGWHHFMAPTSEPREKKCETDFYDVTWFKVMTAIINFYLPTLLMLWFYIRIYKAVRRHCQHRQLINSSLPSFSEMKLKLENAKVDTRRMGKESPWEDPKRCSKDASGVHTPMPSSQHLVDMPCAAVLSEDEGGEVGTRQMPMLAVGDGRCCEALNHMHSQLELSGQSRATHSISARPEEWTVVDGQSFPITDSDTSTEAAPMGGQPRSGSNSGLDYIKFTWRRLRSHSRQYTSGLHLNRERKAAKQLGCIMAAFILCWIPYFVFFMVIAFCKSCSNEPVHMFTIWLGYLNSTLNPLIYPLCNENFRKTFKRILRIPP
Method in brief: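 Isolated guinea pig ileum; contractile responses to histamine (H1) or methacholine (muscarinic) were tested for blockade.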

[4] = organism: Rattus norvegicus; test: Inhibition of gastric acid secretion in the pylorus-ligated rat (after 2h); assay type: functional; settings: Stomach
Method in brief: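 Pylorus-ligated rat, by a modified Shay procedure. Compound given subcutaneously at no fewer than five dose levels (three in one case), with at least five rats per dose.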

[5] = Potency ratio in pylorus-ligated rat relative to cimetidine (after 2h); assay type: functional
[6] = organism: Cavia porcellus; test: Antagonism of the positive chronotropic action of histamine in the isolated guinea pig atrium; assay type: functional; settings: Cardiac atrium; method in brief: as §1

Sequence of Histamine H2 receptor (P47747 whole entry): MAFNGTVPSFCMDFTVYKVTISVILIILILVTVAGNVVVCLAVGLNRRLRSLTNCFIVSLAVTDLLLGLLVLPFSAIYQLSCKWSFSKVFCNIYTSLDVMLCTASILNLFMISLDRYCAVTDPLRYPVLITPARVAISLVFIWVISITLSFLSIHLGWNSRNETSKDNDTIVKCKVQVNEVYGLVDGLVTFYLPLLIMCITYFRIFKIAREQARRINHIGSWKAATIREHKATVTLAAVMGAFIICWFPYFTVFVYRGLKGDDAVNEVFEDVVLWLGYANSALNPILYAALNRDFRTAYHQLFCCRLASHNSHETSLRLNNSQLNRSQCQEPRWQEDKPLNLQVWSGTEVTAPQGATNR

pA2 [1] | Kb [2] [nM] | Kb [3] [nM] | SMILES | ED50 [4] [µmol/kg] | Ratio [5] | Kb [6] [nM]
4.3 | 25.1 | 126000 | N=C(N)Nc1nc(CSCCNc2n[s+]([O-])nc2N)cs1 (centres undefined) | – | – | –
– | – | – | CNC1=NS(=O)(=O)N=C1NCCSCc1ccc(CN(C)C)s1 | 0.072 | 94 | 140
– | – | – | CNC1=NS(=O)(=O)N=C1NCCSCc1[nH]cnc1C | 131 | 0.07 | 11500
– | – | – | CN(C)Cc1cccc(OCCCNc2n[s+]([O-])nc2N)c1 (centres undefined) | 0.066 | 142 | 65
– | – | – | CN/C(=N\CCSCc1nc[nH]c1C)NC#N [CIMETIDINE] | 9.4 | – | 1200
